For data set [1], the system named is Mus musculus. Description: inhibition of PQW-writhing in mice on subcutaneous administration at dose 10 mg/kg. compound showed slight activity in the range of 10-34%,. It is filed as functional. The note with it: sc. A general note: An intraperitoneal irritant provokes the stretching counted in writhing tests.
In data set [2] the test system is Mus musculus. Description: Inhibition of PQW-writhing in mice on subcutaneous administration at dose 10 mg/kg. It is filed as functional. The settings on record: sc.
The test system of data set [3] is Mus musculus. Briefly: Inhibition of PQW-writhing in mice on subcutaneous administration at dose 10 mg/kg. compound showed 10-34% inhibition (slight activity). The note with it: sc. It is filed as functional.
The test system of data set [4] is Mus musculus. Briefly: Inhibition of PQW-writhing in mice on subcutaneous administration at dose 10 mg/kg; Slight activity in the range of 10-34%. It counts as functional. The note with it: sc.
Data set [5] has as its system Mus musculus. Briefly: Inhibition of PQW-writhing in mice on subcutaneous administration at dose 25 mg/kg; Range of inhibition 35-69% (moderate activity). It is filed as functional. The note with it: sc.
The subject of data set [6] is Mus musculus. Briefly: inhibition of PQW-writhing in mice on subcutaneous administration at dose 10 mg/kg. compound showed moderate activity in the range of 35-69%. The settings on record: sc. It counts as functional.
The test system of data set [7] is Mus musculus. Briefly: inhibition of PQW-writhing in mice on subcutaneous administration at dose 10 mg/kg. compound showed slight activity in the range of 10-34%. It is filed as functional. The note with it: sc.
Data set [8] relates to Rattus norvegicus. Description: (§1) Oral anti-writhing activity at a dose of 25 mg/kg administered perorally in PQW assay. It counts as functional. A digest of the protocol:
(§2)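 Mouse phenylquinone writhing assay with the compound given orally at 25 mg/kg. Writhing was induced with 0.125% phenyl-p-benzoquinone in 5% aqueous ethanol, 10 mL/kg ip. Writhes were counted over 10 min after a 5-min wait, and percent inhibition was calculated against vehicle-treated controls.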

Data set [9] deals with Mus musculus. The data set is described as §1. It is filed as functional. A digest of the protocol:
as §2

For data set [10], the species on record is Rattus norvegicus. Description: The analgesic activity by D'Armour-Smith tail-flick assay in rats. It counts as functional. In a few lines: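 Rat tail-flick test. Compound was given sc in distilled water at 4, 8, 16 and 32 mg/kg, and percent analgesic activity was recorded at each dose. ED50 was calculated by Litchfield-Wilcoxon analysis with 95% confidence limits.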
(In general: Hot-plate and tail-flick tests time the reaction to a heat stimulus.)

Data set [11] is described as follows: Compound was tested for the approximate analgesic lethal dose (ALD50) on rats. It counts as ADME, organism-based. The note with it: rat, in vivo; read-out: ALD50.
For data set [12], the system named is Mus musculus. Briefly: Inhibition of PQW-writhing in mice on subcutaneous administration at dose 10 mg/kg; Moderate activity in the range of 35-69%. It is filed as functional. The note with it: sc.

The values below come from ChEMBL document CHEMBL1122935, “3-(1-Indolinyl)benzylamines: a new class of analgesic agents” (J Med Chem, 1985).

Where only a bound is given, the exact number is not on record here.

With `CNCc1cccc(N2CCc3ccccc32)c1`, 10 mg/kg produced 34% inhibition in vivo in data set [1].
`NCc1ccccc1N1CCc2ccccc21`: it took a dose of 14.1 mg/kg to reach the 50% effect level in [2] (ED50).
As to `NCc1ccc(N2CCc3ccccc32)cc1`, the inhibition in vivo (as a rule, the percentage by which the read-out fell short of the control) at 10 mg/kg in data set [3] came out at 34%.
With `COc1ccc2c(c1)CCN2Cc1cccc(CN)c1`, in data set [4], the inhibition in vivo at 10 mg/kg was found to be 34%.
Take `Nc1ccccc1N1CCc2ccccc21`: the inhibition in vivo at 25 mg/kg in data set [5] was 43%.
On to `O=C(NCc1cccc(N2CCc3ccccc32)c1)C1CC1`, for which the inhibition in vivo at 10 mg/kg in data set [6] turned out to be 69%.
For the compound `COc1ccc2c(c1)CCN2c1cccc(CN)c1`, the inhibition in vivo at 10 mg/kg in data set [6] was 69%.
On the same count and under the same terms, under `NCCc1cccc(N2CCc3ccccc32)c1` stands 69%; under `c1cc(CNCC2CC2)cc(N2CCc3ccccc32)c1`, 69%.
Take `CCC(=O)O[C@](Cc1ccccc1)(c1ccccc1)[C@H](C)CN(C)C` [PROPOXYPHENE]: in [2], the ED50 (commonly the dose at which the effect has come halfway, by size or by number of responders) was determined as 3.9 mg/kg.
On to `NCc1cccc(-n2ccc3cc(Cl)ccc32)c1`, for which 10 mg/kg produced 34% inhibition in vivo in data set [7].
On to `O=C(Cc1ccccc1)NCc1cccc(N2CCc3ccccc32)c1`, for which, in data set [6], 10 mg/kg produced 69% inhibition in vivo.
`NCc1cccc(N2CCc3cc(Cl)ccc32)c1`: the 50% effect level in data set [2] (ED50) was put at a dose of 4.2 mg/kg.
In [2], `NCc1cccc(CN2CCc3cc(Cl)ccc32)c1` displayed an ED50 of 20.2 mg/kg.
Compound `COc1ccc2c(ccn2-c2cccc(CN)c2)c1` showed an inhibition in vivo at 10 mg/kg in data set [6] of 69%.
Same read-out and setting: the same measure for `CC(N)c1cccc(N2CCc3ccccc32)c1` (centres undefined): 69%.
Turning to `NCc1cccc(-n2ccc3ccccc32)c1`, the 50% effect level in data set [2] (ED50) was put at a dose of 19.1 mg/kg.
`c1ccc(CCNCc2cccc(N3CCc4ccccc43)c2)cc1`: in [1], 10 mg/kg produced 34% inhibition in vivo.
Turning to `NC(c1ccccc1)c1cccc(N2CCc3ccccc32)c1` (centres undefined), testing at 10 mg/kg in data set [6] gave an inhibition in vivo of 69%.
For the compound `CCOC(=O)NCc1cccc(N2CCc3ccccc32)c1`, testing at 10 mg/kg in data set [1] gave an inhibition in vivo of 34%.
Same read-out and setting: the same measure for `CN(C)Cc1cccc(N2CCc3ccccc32)c1`: 34%.
For `NCc1cccc(N2CCc3ccccc32)c1`, the inhibition in vivo at 25 mg/kg in [8] was found to be 19%; in data set [9] it was 36%. Moreover, the median effective dose (ED50) was determined as 27 mg/kg in data set [10] and 4.2 mg/kg in data set [2]. Also, the LD50 in [11] is more than 100 mg/kg.
As to `CC(C)=CCN1CC[C@]2(C)c3cc(O)ccc3C[C@H]1[C@H]2C` [(+)-PENTAZOCINE], the ED50 in [10] is 14.6 mg/kg; in [2], 2.3 mg/kg.
`NCc1cccc(CN2CCc3ccccc32)c1` gave an inhibition in vivo at 10 mg/kg in [12] of 69%.
